Laboratory results taken from ChEMBL document CHEMBL3853320, “Discovery of Imidazoquinolines as a Novel Class of Potent, Selective, and in Vivo Efficacious Cancer Osaka Thyroid (COT) Kinase Inhibitors” (J Med Chem, 2016).
≈ marks a conversion by molar mass, not a printed value. One block for each compound: values may come before it. Calls of active or inactive are those of the source. No cut-off for these calls is given here.

Key:
[1] = biological target: T1, Mitogen-activated protein kinase kinase kinase 8 (Homo sapiens, UniProt P41279); test: Inhibition of human COT (66 to 395 residues) expressed in Sf21 cells using 5-Fluo-Ahx-AGAGSGQLIDSNleANSFVGTR-NH2 as substrate after 60 mins by caliper microfluidic mobility shift assay
[2] = biological target: T1, Mitogen-activated protein kinase kinase kinase 8; test: Inhibition of COT in LPS-stimulated human PBMC assessed as reduction in ERK1/2 phosphorylation incubated for 60 mins followed by LPS stimulation for 12 mins by flow cytometric analysis
Procedure, shortened: (§1)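 Primary human PBMCs were stimulated with LPS. Read-outs were pERK, TNFα release, or p65 phosphorylation, each reported as IC50.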

[3] = biological target: T1, Mitogen-activated protein kinase kinase kinase 8; test: Inhibition of COT in LPS-stimulated human PBMC assessed as reduction in TNFalpha release incubated for 1 hr followed by stimulation with LPS for 4 hrs by HTRF assay; procedure, shortened: as §1
[4] = Inhibition of NFkappaB pathway in LPS-stimulated human PBMC assessed as reduction in p65 phosphorylation incubated for 60 mins followed by LPS stimulation for 12 mins by flow cytometric analysis analysis; procedure, shortened: as §1
[5] = Equilibrium solubility of the compound at pH 6.8 after 16 hrs by mass spectrometric analysis; assay type: physicochemical; conditions: buffer
[6] = Inhibition of MEK/ERK signaling pathway in EGF-stimulated human A431 cells transfected with COT siRNA assessed as reduction in ERK1/2 phosphorylation incubated for 60 mins followed by stimulation with EGF for 10 mins by Western blot analysis; assay type: cell-based; conditions: A-431
[7] = Protein binding in human plasma at 5 uM after 4 hrs by rapid equilibrium dialysis method; assay type: ADME, cell-free; conditions: read-out: PPB (converted)
[8] = Equilibrium solubility of the compound at pH 4 after 16 hrs by mass spectrometric analysis; assay type: physicochemical; conditions: buffer
[9] = Inhibition of MEK/ERK signaling pathway in TNFalpha-stimulated human A431 cells transfected with COT siRNA assessed as reduction in ERK1/2 phosphorylation incubated for 60 mins followed by stimulation with TNFalpha for 10 mins by Western blot analysis; assay type: cell-based; conditions: A-431
[10] = biological target: Receptor-type tyrosine-protein kinase FLT3 (Homo sapiens, UniProt P36888, D835Y); test: Inhibition of FLT3 (563 to 993 residues) D835Y mutant (unknown origin) after 60 mins in presence of ATP by caliper microfluidic mobility shift assay
[11] = biological target: MAP kinase-interacting serine/threonine-protein kinase 2 (Homo sapiens, UniProt Q9HBH9); test: Inhibition of MKNK2 (unknown origin) after 60 mins in presence of ATP by caliper microfluidic mobility shift assay
[12] = biological target: T1, Mitogen-activated protein kinase kinase kinase 8; test: Inhibition of COT in LPS-stimulated human whole blood assessed as reduction in TNFalpha release incubated for 30 mins followed by stimulation with LPS for 3 hrs by HTRF assay; assay type: tissue-based
Procedure, shortened: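 Human whole blood was stimulated with LPS, and TNFα release was measured as IC50.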

[13] = Octanol-water partition coefficient, log P of the compound by shake-flask method; assay type: physicochemical
[14] = Drug excretion in bile-duct cannulated Sprague-Dawley rat bile at 3 mg/kg, iv; assay type: ADME, organism-based; conditions: read-out: Drug excretion
[15] = Clearance in wild type Sprague-Dawley rat plasma at 1 mg/kg, iv; assay type: ADME, organism-based
Procedure, shortened: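 Male wild-type Sprague–Dawley rats were given 1 mg/kg intravenously. Clearance was derived from plasma.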

[16] = Metabolic stability in bile-duct cannulated Sprague-Dawley rat assessed as parent compound remaining in blood at 3 mg/kg, iv measured 1 hr post dose; assay type: ADME, organism-based; conditions: read-out: Stability
[17] = Metabolic stability in bile-duct cannulated Sprague-Dawley rat assessed as parent compound remaining in urine at 3 mg/kg, iv measured over 8 hrs post dose; assay type: ADME, organism-based; conditions: read-out: Stability
Procedure, shortened: (§2)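 Bile-duct cannulated rats dosed in vivo. Parent and metabolites in each matrix were expressed as relative peak areas of the drug-related components detected, at the stated sampling time or collection period post dose.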

[18] = Metabolic stability in bile-duct cannulated Sprague-Dawley rat assessed as parent compound remaining in blood at 3 mg/kg, iv measured 4 hrs post dose; assay type: ADME, organism-based; conditions: read-out: Stability; procedure, shortened: as §2
[19] = Half life in wild type Sprague-Dawley rat liver microsomes at 5 uM preincubated for 3 mins followed by NADPH addition measured after 1 hr by HPLC/MS analysis; assay type: ADME
[20] = Drug excretion in bile-duct cannulated Sprague-Dawley rat urine at 3 mg/kg, iv; assay type: ADME, organism-based; conditions: read-out: Drug excretion
[21] = Metabolic stability in bile-duct cannulated Sprague-Dawley rat assessed as parent compound remaining in bile at 3 mg/kg, iv measured over 8 hrs post dose; assay type: ADME, organism-based; conditions: read-out: Stability
[22] = Metabolic stability in Sprague-Dawley rat liver microsomes assessed as parent compound remaining at 5 uM after 1 hr in presence of NADPH by HPLC/MS analysis; assay type: ADME; conditions: read-out: Stability
Canis familiaris = test: Antiinflammatory activity in MSU-induced beagle dog acute synovitis model assessed as prevention of inflammation-driven lameness at 0.2 mg/kg, po administered once a week 3 hrs post MSU injection measured after 6 hrs post last dose; assay type: functional, organism-based; conditions: Canis lupus familiaris
Procedure, shortened: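 Lameness was induced in dogs by uric acid injection into the joint. Treatment was vehicle, test article at 5 or 15 mg/kg, or meloxicam 0.2 mg/kg. Vertical peak force of the affected limb was measured on a force plate while trotting. The read-out was the time after treatment for that force to recover to 60% of the value measured before lameness.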

[23] = Drug level in bile-duct cannulated Sprague-Dawley rat liver treated with N-(1-morpholinopropan-2-yl)-6-(8-(thiophen-2-yl)-1H-imidazo[4,5-c][1,7]naphthyridin-1-yl)benzo[d]thiazol-2-amine at 3 mg/kg, iv measured 8 hrs post dose; assay type: ADME, organism-based; conditions: in vivo
[24] = Drug level in bile-duct cannulated Sprague-Dawley rat bile treated with N-(1-morpholinopropan-2-yl)-6-(8-(thiophen-2-yl)-1H-imidazo[4,5-c][1,7]naphthyridin-1-yl)benzo[d]thiazol-2-amine at 3 mg/kg, iv measured 8 hrs post dose; assay type: ADME, organism-based; conditions: in vivo
[25] = Drug level in bile-duct cannulated Sprague-Dawley rat kidney treated with N-(1-morpholinopropan-2-yl)-6-(8-(thiophen-2-yl)-1H-imidazo[4,5-c][1,7]naphthyridin-1-yl)benzo[d]thiazol-2-amine at 3 mg/kg, iv measured 8 hrs post dose; assay type: ADME, organism-based; conditions: in vivo
[26] = Drug level in bile-duct cannulated Sprague-Dawley rat urine treated with N-(1-morpholinopropan-2-yl)-6-(8-(thiophen-2-yl)-1H-imidazo[4,5-c][1,7]naphthyridin-1-yl)benzo[d]thiazol-2-amine at 3 mg/kg, iv measured 8 hrs post dose; assay type: ADME, organism-based; conditions: in vivo

T1 sequence (P41279 whole entry, the tested form may be a part): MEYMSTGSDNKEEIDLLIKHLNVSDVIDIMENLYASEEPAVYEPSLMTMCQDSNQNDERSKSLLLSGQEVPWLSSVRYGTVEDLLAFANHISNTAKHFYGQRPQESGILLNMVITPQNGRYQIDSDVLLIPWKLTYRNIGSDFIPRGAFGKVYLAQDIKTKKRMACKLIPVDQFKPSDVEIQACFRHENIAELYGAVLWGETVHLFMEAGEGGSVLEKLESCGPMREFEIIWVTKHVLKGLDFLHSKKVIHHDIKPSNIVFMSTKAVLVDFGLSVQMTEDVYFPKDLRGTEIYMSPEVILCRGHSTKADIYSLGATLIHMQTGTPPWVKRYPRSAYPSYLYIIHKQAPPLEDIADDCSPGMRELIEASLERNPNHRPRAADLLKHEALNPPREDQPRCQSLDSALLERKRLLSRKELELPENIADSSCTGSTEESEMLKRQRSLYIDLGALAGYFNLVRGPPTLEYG
MAP kinase-interacting serine/threonine-protein kinase 2, sequence (Q9HBH9 whole entry): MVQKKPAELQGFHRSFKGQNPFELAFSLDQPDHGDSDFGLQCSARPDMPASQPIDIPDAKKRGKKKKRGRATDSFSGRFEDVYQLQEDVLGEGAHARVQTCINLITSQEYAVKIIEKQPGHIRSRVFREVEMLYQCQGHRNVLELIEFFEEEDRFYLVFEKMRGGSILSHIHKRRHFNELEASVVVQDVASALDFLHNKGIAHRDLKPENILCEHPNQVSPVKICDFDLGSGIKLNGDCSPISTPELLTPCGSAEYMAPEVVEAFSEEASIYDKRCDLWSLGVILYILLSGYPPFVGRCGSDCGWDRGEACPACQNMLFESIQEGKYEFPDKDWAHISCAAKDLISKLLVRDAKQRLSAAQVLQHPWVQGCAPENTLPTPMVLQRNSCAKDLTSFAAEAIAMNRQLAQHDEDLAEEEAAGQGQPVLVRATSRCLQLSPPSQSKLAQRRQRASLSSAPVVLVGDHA

IC50 [1]: 200 nM
Structure (SMILES): Cc1cccc(-c2cc3c(cn2)ncc2ncn(-c4ccc5nc[nH]c5c4)c23)c1

IC50 [4]: > 25000 nM | solubility thermodynamic at 16 h [5]: < 4 µM | IC50 [2]: 540 nM | IC50 [3]: 440 nM | IC50 [6]: > 10000 nM | IC50 [1]: 20 nM | fraction unbound at 4 h, 5 µM [7]: < 0.01 | solubility thermodynamic at 16 h [8]: 6 µM (≈ 2.28 µg/mL) | IC50 [9]: 61 nM | IC50 [10]: < 340 nM | IC50 [11]: < 1400 nM | IC50 [12]: 1780 nM | logP [13]: 4.2
Structure (SMILES): c1cnc2ccc(-n3cnc4cnc5cnc(-c6ccsc6)cc5c43)cc2c1

IC50 [1]: 40 nM | logP [13]: 4
Structure (SMILES): c1nc2ccc(-n3cnc4cnc5cnc(-c6ccsc6)cc5c43)cc2[nH]1

IC50 [1]: 150 nM
Structure (SMILES): c1nc2ccc(-n3cnc4cnc5cnc(-c6cn[nH]c6)cc5c43)cc2[nH]1

IC50 [1]: 90 nM
Structure (SMILES): c1ccc(-c2cc3c(cn2)ncc2ncn(-c4ccc5nc[nH]c5c4)c23)cc1

IC50 [1]: 160 nM
Structure (SMILES): c1nc2ccc(-n3cnc4cnc5cnc(-c6cnsc6)cc5c43)cc2[nH]1

Second part, the compound before the results:

Structure (SMILES): C[C@@H](CN1CCOCC1)Nc1ccc2cc(-n3cnc4cnc5cnc(-c6ccncc6)cc5c43)ccc2n1
IC50 [2]: 620 nM | IC50 [3]: 1250 nM | IC50 [1]: 38 nM

Structure (SMILES): c1nc2ccc(-n3cnc4cnc5cnc(N6CCCCC6)cc5c43)cc2[nH]1
IC50 [1]: 3500 nM

Structure (SMILES): CC(CN1CCOCC1)Nc1nc2ccc(-n3cnc4cnc5cnc(-c6cccs6)cc5c43)cc2s1 (configuration not stated)
dose excreted [14]: 0.63% | solubility thermodynamic at 16 h [5]: 13 µM (≈ 6.86 µg/mL) | IC50 [2]: 280 nM | clearance [15]: 40 mL/min/kg | IC50 [3]: 290 nM | remaining at 1 h [16]: 86% | dose excreted at 8 h [17]: 1% | remaining at 4 h [18]: 68% | IC50 [1]: 22 nM | fraction unbound at 4 h, 5 µM [7]: < 0.01 | solubility thermodynamic at 16 h [8]: 261 µM (≈ 138 µg/mL) | IC50 [12]: > 10000 nM | half-life at 5 µM [19]: < 3 min | dose excreted [20]: 0.63% | logP [13]: 5.1 | dose excreted at 8 h [21]: 4% | remaining at 1 h, 5 µM [22]: 66%

Structure (SMILES): Cc1cnc(NC(=O)C2=C(O)c3ccccc3S(=O)(=O)N2C)s1
Activity (Canis familiaris): Active

Structure (SMILES): N#CCc1ccc(-n2cnc3cnc4cnc(-c5ccsc5)cc4c32)cc1
IC50 [1]: 50 nM | logP [13]: 3.9

Structure (SMILES): CC(CN1CCOCC1)Nc1nc2ccc(-n3cnc4c(=O)[nH]c5cnc(-c6cccs6)cc5c43)cc2s1 (configuration not stated)
Drug metabolism [23]: Metabolite_Detected | Drug metabolism [24]: Metabolite_Detected | Drug metabolism [25]: Metabolite_Detected | Drug metabolism [26]: Metabolite_Detected
